Experimental data: ChEMBL document CHEMBL3872254, “Design, synthesis and biological evaluation of alkylamino biphenylamides as Hsp90 C-terminal inhibitors” (Bioorg Med Chem, 2017)
Activity calls are given as the source filed them. No cut-off for these calls is given here.

Key:
[1] = Anti-proliferative activity against ER positive human MCF7 cells measured after 72 hrs by MTS/PMS assay; format: functional, cell-based; details: MCF7, 72 h
Outline: (§1)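 Cells grown in 1:1 Advanced DMEM/F12 with non-essential amino acids, 2 mM L-glutamine, penicillin/streptomycin, 10% FBS, 37 °C, 5% CO2; seeded 2000/well, attached overnight. Compound added in DMSO (1% final), 72 h incubation; viable cells by MTS/PMS. 1% DMSO wells set as 100% proliferation; IC50 from separate experiments run in triplicate, mean ± SD of at least two experiments.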

[2] = Anti-proliferative activity against human SKBR3 cells over-expressing Her2 measured after 72 hrs by MTS/PMS assay; format: functional, cell-based; details: SK-BR-3, 72 h; outline: as §1
[3] = target: T1, Heat shock protein HSP90 (Homo sapiens) (UniProt P07900+P08238); assay: Inhibition of C-terminal Hsp90 in human PC3MM2 cells assessed as decrease in Hsp90-dependent refolding of thermally denatured luciferase at 0.1 to 100 uM; format: cell-based
Outline: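 Hsp90-dependent luciferase refolding measured in PC3-MM2 cells; compounds tested at 0.1−100 μM against DMSO vehicle, with a reference Hsp90 inhibitor as positive control.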

[4] = target: T1, Heat shock protein HSP90 (Homo sapiens); assay: Inhibition of C-terminal Hsp90 in human MCF7 cells assessed as degradation of Raf-1 measured after 24 hrs by Western blot method; format: cell-based
Outline: (§2)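 MCF-7 cells cultured as for proliferation, exposed to compound in DMSO (1% final) for 24 h alongside geldanamycin 0.5 μM and DMSO controls. Harvested in cold PBS, lysed 1 h on ice in RIPA with 1 mM PMSF, 2 mM orthovanadate, protease inhibitors; cleared 14000g 10 min 4 °C. BCA-normalized 20 μg protein, reducing SDS-PAGE, nitrocellulose, specific antibodies, HRP secondary, chemiluminescence.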

[5] = target: T1, Heat shock protein HSP90 (Homo sapiens); assay: Inhibition of C-terminal Hsp90 in human MCF7 cells assessed as degradation of Her2 measured after 24 hrs by Western blot method; format: cell-based; outline: as §2
[6] = Effect on actin expression in human MCF7 cells at 0.2 to 10 uM measured after 24 hrs by Western blot method; format: ADME, cell-based; details: mcf7, 24 h; outline: as §2
[7] = target: T1, Heat shock protein HSP90 (Homo sapiens); assay: Inhibition of C-terminal Hsp90 in human MCF7 cells assessed as degradation of Akt measured after 24 hrs by Western blot method; format: cell-based; outline: as §2

SMILES | IC50 [1] [nM] | IC50 [2] [nM] | other results
COc1cccc(-c2cc(C(=O)Nc3ccc(-c4ccc(OC5CCN(C)CC5)cc4)c(O)c3)ccc2OC)c1 | 1800 | 3430 | 
COc1cccc(-c2cc(C(=O)Nc3ccc(-c4ccc(OC5CCN(C)CC5)c(O)c4)cc3)ccc2OC)c1 | 1220 | 1560 | 
COCOc1cc(OC2CCN(C)CC2)ccc1-c1ccc(NC(=O)c2ccc(OC)c(-c3cccc(OC)c3)c2)cc1 | 1380 | 1140 | 
COc1cccc(-c2cc(C(=O)Nc3ccc(-c4ccc(OC5CCN(C)CC5)cc4)c(OCCN(C)C)c3)ccc2OC)c1 | 790 | 650 | 
COc1cccc(-c2cc(C(=O)Nc3ccc(-c4ccc(OC5CCN(C)CC5)cc4OCCN(C)C)cc3)ccc2OC)c1 | 1040 | 390 | inhibition [3]: Active
COc1cccc(-c2cc(C(=O)Nc3ccc(-c4ccc(OC5CCN(C)CC5)cc4)c(OCCCN(C)C)c3)ccc2OC)c1 | 670 | 550 | 
COc1cccc(-c2cc(C(=O)Nc3ccc(-c4ccc(OC5CCN(C)CC5)cc4OCCCCN(C)C)cc3)ccc2OC)c1 | 1120 | 1270 | 
COc1cccc(-c2cc(C(=O)Nc3ccc(-c4ccc(OC5CCN(C)CC5)cc4OCCCO)cc3)ccc2OC)c1 | 3110 | 3870 | 
COc1cccc(-c2cc(C(=O)Nc3ccc(-c4ccc(OC5CCN(C)CC5)cc4O)cc3)ccc2OC)c1 | 4070 | 3550 | 
COc1cccc(-c2cc(C(=O)Nc3ccc(-c4ccc(OC5CCN(C)CC5)cc4OC4CCN(C)CC4)cc3)ccc2OC)c1 | 2540 | 1160 | 
COc1cccc(-c2cc(C(=O)Nc3ccc(-c4ccc(OC5CCN(C)CC5)cc4OCCCN4C(=O)c5ccccc5C4=O)cc3)ccc2OC)c1 | 1430 | 3130 | 
COc1cccc(-c2cc(C(=O)Nc3ccc(-c4ccc(OC5CCN(C)CC5)c(OCCCN(C)C)c4)cc3)ccc2OC)c1 | 1050 | 750 | 
COc1cccc(-c2cc(C(=O)Nc3ccc(-c4ccc(OC5CCN(C)CC5)cc4)cc3OCCN(C)C)ccc2OC)c1 | 810 | 840 | 
COc1cccc(-c2cc(C(=O)Nc3ccc(-c4ccc(OC5CCN(C)CC5)cc4)cc3)ccc2OC)c1 | 710 | 470 | 
COc1cccc(-c2cc(C(=O)Nc3ccc(-c4ccc(OC5CCN(C)CC5)c(OCCN(C)C)c4)cc3)ccc2OC)c1 | 700 | 400 | 
COc1cccc(-c2cc(C(=O)Nc3ccc(-c4ccc(OC5CCN(C)CC5)cc4OCCCOC(C)=O)cc3)ccc2OC)c1 | 2490 | 1960 | 
COc1cccc(-c2cc(C(=O)Nc3ccc(-c4ccc(OC5CCN(C)CC5)cc4OCCCN(C)C)cc3)ccc2OC)c1 | 840 | 340 | inhibition [4]: Dose-dependent effect; inhibition [3]: Active; inhibition [5]: Dose-dependent effect; Activity [6]: Non-Toxic; inhibition [7]: Dose-dependent effect
COc1cccc(-c2cc(C(=O)Nc3ccc(-c4ccc(OC5CCN(C)CC5)cc4)cc3OCCCN(C)C)ccc2OC)c1 | 750 | 690 | 
COc1cccc(-c2cc(C(=O)Nc3ccc(-c4ccc(OC5CCN(C)CC5)cc4)cc3O)ccc2OC)c1 | 710 | 910 | 
COCOc1cc(-c2ccc(NC(=O)c3ccc(OC)c(-c4cccc(OC)c4)c3)cc2)ccc1OC1CCN(C)CC1 | 990 | 820 | 
COc1cccc(-c2cc(C(=O)Nc3ccc(-c4ccc(OC5CCN(C)CC5)cc4OC4CCCCC4)cc3)ccc2OC)c1 | 2360 | 3240 | 
